Experimental data published in PMC6658111 (Journal of molecular biology, 2018).
Positions count from the first letter of the chain named. In names and notes the source's numbering stands. Several values for one entry are separate records, joined by “and”; a condition that tells them apart may be missing. Identical values can stand only once. Like-named read-outs stand apart in the source and are kept apart here. Non-standard residues stand in square brackets, D forms with d. No end group written: not given here. pT = C[C@@H](OP(=O)(O)O)[C@H](N)C(=O)O; MBP = not defined here

Assays:
[1] = system: wild type CaMKII kinase domain; set-up: species or system Drosophila; conditions: LC-HRMS of final ITC mixture, Mg2+-AMPCP
Outline: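 Sample is the end-point mixture of isothermal titration calorimetry at 25 °C. MBP-dEAG channel fragment was titrated into a cell holding the Drosophila CaMKII kinase domain (residues 1–283, E. coli-expressed, wild type or D136N), with one 2 μl injection then 27 × 10 μl. Partners were first co-dialysed against 25 mM HEPES pH 7.5, 150 mM KCl, 0.5 mM TCEP, then with 1 mM MgCl₂ + 250 μM nucleotide. Final composition was 5 mM MgCl₂ and 1 mM nucleotide.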

[2] = system: wild type CaMKII kinase domain (residues 1–283); assay type: binding; conditions: ITC; for −TΔS: 25 °C, pH 7.5, Mg2+-AMPPNP, mean and standard deviation of the mean
[3] = system: CaMKII^D136N kinase domain (residues 1–283); assay type: binding; conditions: ITC, 25 °C, pH 7.5, Mg2+-AMPPNP, mean and standard deviation of the mean, n=4
[4] = system: CaMKII^K43M,D136N kinase domain; assay: Isothermal titration calorimetry with K43M/D136N CaMKII kinase domain; assay type: binding, Drosophila; conditions: ITC, 25 °C, pH 7.5, Mg2+-AMPPNP, mean and standard deviation of the mean, n=3
T787A dEAG channel = assay: Two-electrode voltage clamp in oocytes, T787A dEAG channel; assay type: cell-based, Drosophila; conditions: Xenopus laevis oocytes, n=7–10
wild type dEAG channel = assay: Two-electrode voltage clamp in oocytes, wild type dEAG channel; assay type: cell-based, Drosophila; conditions: Xenopus laevis oocytes, co-expression with inactive kinase (K43M/D136N); n=6–8
Outline: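 Xenopus oocytes were defolliculated with 75 µg/ml Liberase for 40–60 min in Ca²⁺-free ND96. Stage V–VI cells were injected with premixed channel and kinase cRNA, then kept 1–5 d at 16 °C in storage solution containing gentamycin. Currents were recorded by standard two-microelectrode voltage clamp under continuous perfusion with 96 mM NaCl, 2 mM KCl, 0.3 mM CaCl₂, 1 mM MgCl₂, 5 mM HEPES, pH 7.4.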

[5] = biological target: T1, wild type CaMKII kinase domain (residues 1–283) (Drosophila, UniProt Q00168 1-283); assay: ITC
[6] = biological target: T1, wild type CaMKII kinase domain …; assay: ITC; remark: listed apart in the source
[7] = biological target: T1, wild type CaMKII kinase domain …; assay: ITC; remark: listed apart in the source
[8] = biological target: CaMKII kinase domain K43M/D136N mutant (Drosophila, UniProt Q00168 1-283, K43M | D136N); assay: ITC
[9] = biological target: T2, CaMKII kinase domain D136N mutant (residues 1–283) (Drosophila, UniProt Q00168 1-283, D136N); assay: ITC
[10] = biological target: T2, CaMKII kinase domain D136N mutant …; assay: ITC; remark: listed apart in the source
[11] = biological target: T2, CaMKII kinase domain D136N mutant …; assay: crystal structure
[12] = dEAGlong, individually fitted, n=4 (WT), n=3 (R784A, D789A)

Chain of CaMKII kinase domain K43M/D136N mutant (Q00168 1-283 K43M/D136N): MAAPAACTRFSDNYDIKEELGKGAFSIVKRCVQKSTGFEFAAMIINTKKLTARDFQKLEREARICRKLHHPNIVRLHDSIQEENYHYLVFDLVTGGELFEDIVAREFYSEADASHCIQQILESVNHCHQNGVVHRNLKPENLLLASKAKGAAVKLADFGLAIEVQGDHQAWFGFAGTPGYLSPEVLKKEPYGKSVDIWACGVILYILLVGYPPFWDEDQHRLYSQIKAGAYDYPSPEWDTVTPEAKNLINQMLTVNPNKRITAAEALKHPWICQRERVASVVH
T1 sequence (Q00168 1-283): as the sequence (Q00168 1-283 K43M/D136N) above, with M43K, N136D counted along it
T2 sequence (Q00168 1-283 D136N): as the sequence (Q00168 1-283 K43M/D136N) above, with M43K counted along it
Chain of T787A dEAG channel (Q02280 whole entry T787A): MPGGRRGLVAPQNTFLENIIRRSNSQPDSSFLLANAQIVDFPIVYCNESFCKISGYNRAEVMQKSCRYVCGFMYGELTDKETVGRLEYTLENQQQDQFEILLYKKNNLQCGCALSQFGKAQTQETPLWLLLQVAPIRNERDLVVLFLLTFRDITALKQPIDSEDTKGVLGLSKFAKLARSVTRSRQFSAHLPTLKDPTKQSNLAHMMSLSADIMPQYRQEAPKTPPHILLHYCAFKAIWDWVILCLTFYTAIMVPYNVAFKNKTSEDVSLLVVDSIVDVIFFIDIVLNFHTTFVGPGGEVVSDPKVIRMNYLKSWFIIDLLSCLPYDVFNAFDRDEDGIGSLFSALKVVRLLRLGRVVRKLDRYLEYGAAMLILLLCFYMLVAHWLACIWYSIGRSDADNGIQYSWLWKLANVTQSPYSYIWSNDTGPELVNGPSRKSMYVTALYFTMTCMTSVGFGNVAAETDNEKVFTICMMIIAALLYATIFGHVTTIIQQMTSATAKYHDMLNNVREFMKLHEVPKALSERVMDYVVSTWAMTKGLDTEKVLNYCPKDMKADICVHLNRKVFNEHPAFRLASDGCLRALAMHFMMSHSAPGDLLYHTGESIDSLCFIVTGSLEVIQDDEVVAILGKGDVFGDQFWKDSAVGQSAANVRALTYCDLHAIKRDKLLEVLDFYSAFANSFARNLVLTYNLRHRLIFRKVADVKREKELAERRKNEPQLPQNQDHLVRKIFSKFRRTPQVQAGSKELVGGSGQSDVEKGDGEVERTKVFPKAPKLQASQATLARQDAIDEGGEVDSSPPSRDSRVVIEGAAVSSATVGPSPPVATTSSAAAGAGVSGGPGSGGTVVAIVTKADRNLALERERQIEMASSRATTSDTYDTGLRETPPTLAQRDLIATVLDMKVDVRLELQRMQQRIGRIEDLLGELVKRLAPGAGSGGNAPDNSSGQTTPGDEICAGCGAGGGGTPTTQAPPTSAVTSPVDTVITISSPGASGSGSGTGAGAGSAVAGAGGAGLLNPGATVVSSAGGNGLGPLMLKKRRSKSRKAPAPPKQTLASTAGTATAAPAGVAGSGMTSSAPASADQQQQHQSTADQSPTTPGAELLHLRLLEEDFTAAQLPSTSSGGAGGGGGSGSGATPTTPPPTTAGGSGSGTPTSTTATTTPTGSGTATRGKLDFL

“EAGshort: dEAG residues 768 to 795 with mutations S778N and T781K, fused to maltose-binding protein ({MBP}-VFPKAPKLQANQAKLARQDTIDEGGEVD; reading uncertain; also: N-terminal His6, state not given here)” was tested. Which “phosphorylation state of fragment at end of ITC” value [1] did it give?
Its value is “dephosphorylated during the titration”.

And the “−TΔS” value ([2]; dEAGshort, wild type kinase, n=3)?
The value was 47.7 ± 3.8 kJ/mol.

And the “−TΔS” value [3]?
The value was 22.2 ± 15.9 kJ/mol.

And the “−TΔS” value [4]?
The value was 36.4 ± 0.42 kJ/mol.

With “EAGlong^D789A: alanine mutant D789A of MBP-dEAGlong ({MBP}-VFPKAPKLQASQATLARQDTIAEGGEVDSSPPSRDSRVVIEGAAVSSATVGPS; reading uncertain)” as the molecule, how does the “−TΔS” value [2, 12] read?
Its value is 23.8 ± 9.62 kJ/mol.

Which “affinity relative to typical kinase-substrate (KD ~200 μM)” value ([2]; fold tighter than expected for a kinase-substrate, typical KD from ref 27) does the source give for “dEAGlong^P: phosphorylated dEAGlong channel fragment used in crystal structure (VFPKAPKLQASQATLARQD[pT]IDEGGEVDSSPPSRDSRVVIEGAAVSSATVGPS; also: phosphothreonine at T787)” here?
Its value is “approximately 200 fold”.

Which “−TΔS” value [2, 12] does the source give for “EAGlong^R784A: alanine mutant R784A of MBP-dEAGlong ({MBP}-VFPKAPKLQASQATLAAQDTIDEGGEVDSSPPSRDSRVVIEGAAVSSATVGPS; reading uncertain)” here?
Its value is 18.4 ± 19.7 kJ/mol.

With “inactive Drosophila kinase: full-length Drosophila CaMKII with two point mutations (K43M/D136N) in the active site” as the molecule, how does the “effect of co-expressed kinase on channel activity” value (T787A dEAG channel) read?
Its value is “loss of measurable currents”.

What about the “reduction of channel current” value (wild type dEAG channel) of the same molecule?
Its value is “more than 10 fold”.

B1: MBP-dEAG_(long) (wild-type Drosophila EAG CaMKII-binding fragment, residues 768 to 820, fused to maltose-binding protein) (domain or fragment, UniProt Q02280 768-820, looked up)
chain: {MBP}-VFPKAPKLQASQATLARQDTIDEGGEVDSSPPSRDSRVVIEGAAVSSATVGPS
modifications: reading uncertain
Which Kd [5] does the source give for B1 here?
Its Kd is 0.674 µM.

And the dH [5]?
The dH was -72.4 kJ/mol.

What about the “stoichiometry N” value [5] of the same molecule?
Its value is 0.96.

What about the Kd [6] of the same molecule?
The Kd was 1 µM.

What about the dH [6] of the same molecule?
The dH was -30.5 kJ/mol.

What about the “stoichiometry N” value [6] of the same molecule?
The value was 0.94.

B2: MBP-dEAG_(long) D789A (domain or fragment, Drosophila, UniProt Q02280 768-820, looked up)
chain: VFPKAPKLQASQATLARQDTIAEGGEVDSSPPSRDSRVVIEGAAVSSATVGPS
For B2, which Kd [5] is on record?
The Kd was 7.3 µM.

And the dH [5]?
The dH was -53.1 kJ/mol.

And the “stoichiometry N” value [5]?
Its value is 1.02.

B3: MBP-dEAG_(long) E790A (domain or fragment, Drosophila, UniProt Q02280 768-820, looked up)
chain: B2 chain with A22D, E23A
B3 was tested. Which Kd [5] did it give?
The Kd was 2.43 µM.

And the dH [5]?
Its dH is -65.8 kJ/mol.

And the “stoichiometry N” value [5]?
The value was 1.06.

B4: MBP-dEAG_(long) E793A (domain or fragment, Drosophila, UniProt Q02280 768-820, looked up)
chain: B2 chain with A22D, E26A
For B4, which Kd [5] is on record?
Its Kd is 1.68 µM.

What about the dH [5] of the same molecule?
The dH was -70 kJ/mol.

And the “stoichiometry N” value [5]?
Its value is 0.978.

B5: MBP-dEAG_(long) I788A (domain or fragment, Drosophila, UniProt Q02280 768-820, looked up)
chain: B2 chain with I21A, A22D
Which results are given for B5?
Kd [5]: 80.3 µM; dH [5]: -43.8 kJ/mol; stoichiometry N [5]: 0.667 and 1.09

B6: MBP-dEAG_(long) L782A (domain or fragment, Drosophila, UniProt Q02280 768-820, looked up)
chain: B2 chain with L15A, A22D
What does the source list for B6?
Kd [5]: 24.6 µM; dH [5]: -15.7 kJ/mol; stoichiometry N [5]: 1.28 and 0.645

B7: MBP-dEAG_(long) Q785A (domain or fragment, Drosophila, UniProt Q02280 768-820, looked up)
chain: B2 chain with Q18A, A22D
With B7 as the molecule, how does the Kd [5] read?
Its Kd is 12.6 µM.

And the dH [5]?
Its dH is -77.3 kJ/mol.

What about the “stoichiometry N” value [5] of the same molecule?
The value was 0.747 and 0.664.

B8: MBP-dEAG_(long) R784A (domain or fragment, Drosophila, UniProt Q02280 768-820, looked up)
chain: B2 chain with R17A, A22D
With B8 as the molecule, how does the Kd [5] read?
The Kd was 47 µM.

And the dH [5]?
Its dH is -43.1 kJ/mol.

What about the “stoichiometry N” value [5] of the same molecule?
Its value is 0.85.

With VFPKAPKLQANQAKLARQDTIDEGGEVD (domain or fragment, UniProt Q02280 768-795, looked up) as the molecule, how does the Kd [7] read?
The Kd was 0.094 µM.

What about the dH [7] of the same molecule?
Its dH is -87.9 kJ/mol.

What about the “stoichiometry N” value [7] of the same molecule?
The value was 0.86.

And the Kd [8]?
The Kd was 0.173 µM.

And the dH [8]?
The dH was -75.3 kJ/mol.

What about the “stoichiometry N” value [8] of the same molecule?
The value was 0.79.

And the Kd [9]?
The Kd was 0.197 µM.

And the dH [9]?
Its dH is -60.7 kJ/mol.

And the “stoichiometry N” value [9]?
The value was 0.81.

What about the Kd [10] of the same molecule?
Its Kd is 0.216 µM.

And the dH [10]?
The dH was -68.2 kJ/mol.

And the “stoichiometry N” value [10]?
Its value is 0.83.

How did the Kd [10] turn out when {MBP}-VFPKAPKLQANQAKLARQD[pT]IDEGGEVD (domain or fragment, Drosophila, UniProt Q02280 768-795, looked up, reading uncertain) [MBP-dEAG_(short)^P (phosphorylated dEAG_(short), phosphorylated at T787)] was run?
Its Kd is 0.000475 µM.

And the dH [10]?
Its dH is -37.2 kJ/mol.

And the “stoichiometry N” value [10]?
Its value is 1.07.

B9: phosphorylated dEAG_(long) channel fragment (dEAG_(long)^P), MBP removed (domain or fragment, Drosophila, UniProt Q02280 768-820, looked up)
chain: VFPKAPKLQASQATLARQD[pT]IDEGGEVDSSPPSRDSRVVIEGAAVSSATVGPS
modifications: also: phosphothreonine at T787
Does B9 bind [11]?
Result: binds
